Source: ChEMBL document CHEMBL1129972 (J Med Chem, 1997)
Bridge positions count the residues as written; N and C are the ends. Square brackets hold non-standard residues; d marks the D form. Peptide text beside a SMILES is read from it. Pen = CC(C)(S)[C@H](N)C(=O)O; hCys = N[C@@H](CCS)C(=O)O

Tests used:
[1] = biological target: T1, Angiotensin II receptor (AT-1) type-1 (Rattus norvegicus, UniProt P29089+P25095); experiment: Inhibitory concentration against [125 I]Ang II binding to rat pituitary membranes Angiotensin II receptor type 1 without 0.2% bovine serum albumin
T1 sequence (P29089 whole entry): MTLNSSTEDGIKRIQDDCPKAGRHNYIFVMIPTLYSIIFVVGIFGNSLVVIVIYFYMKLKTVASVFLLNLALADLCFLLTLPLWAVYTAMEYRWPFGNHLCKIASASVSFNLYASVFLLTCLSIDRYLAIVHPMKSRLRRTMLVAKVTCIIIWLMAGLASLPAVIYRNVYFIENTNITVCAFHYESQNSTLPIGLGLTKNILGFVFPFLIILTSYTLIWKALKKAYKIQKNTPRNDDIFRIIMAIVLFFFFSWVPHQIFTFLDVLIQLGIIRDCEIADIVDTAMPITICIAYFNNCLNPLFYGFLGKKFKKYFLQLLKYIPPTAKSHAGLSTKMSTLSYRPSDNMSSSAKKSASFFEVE
T1 sequence (P25095 whole entry): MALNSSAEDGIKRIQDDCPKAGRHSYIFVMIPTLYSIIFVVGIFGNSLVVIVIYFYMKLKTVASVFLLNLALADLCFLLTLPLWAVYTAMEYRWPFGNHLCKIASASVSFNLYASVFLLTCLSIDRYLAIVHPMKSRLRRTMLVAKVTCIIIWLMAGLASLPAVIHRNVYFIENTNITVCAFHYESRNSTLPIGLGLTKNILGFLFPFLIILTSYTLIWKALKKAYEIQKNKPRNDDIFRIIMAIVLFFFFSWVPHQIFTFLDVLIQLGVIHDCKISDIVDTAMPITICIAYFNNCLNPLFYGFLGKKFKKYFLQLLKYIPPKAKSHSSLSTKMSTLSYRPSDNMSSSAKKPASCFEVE

Oryctolagus cuniculus [2] = species: Oryctolagus cuniculus; experiment: Concentration which produces 50% of maximal contractile response at rabbit aorta strips; format: functional
Method in brief: (§1)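 Thoracic aortic rings (2 mm) from male New Zealand white rabbits (2.5–3.5 kg, pentobarbitone-anesthetized) in Krebs' bicarbonate buffer, 38.5 °C, pH 7.4, 95% O2/5% CO2; isometric tension, 2 g resting, ~90 min equilibration with one 300 nM Ang II challenge. Control cumulative Ang II curve (3×10^-10–10^-7 M), then cumulative test-compound curve 3×10^-10–10^-5 M; response as % of control Ang II maximum.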

[3] = biological target: T1, Angiotensin II receptor (AT-1) type-1; experiment: Inhibitory concentration against specific binding of [125 I]Ang II to rat pituitary membranes (Angiotensin II receptor, type 1) in presence of 0.2% bovine serum albumin; format: cell membranes, Membrane
Oryctolagus cuniculus [4] = species: Oryctolagus cuniculus; experiment: Contractile activity in isolated rabbit aortic rings; format: functional, Aorta; method in brief: as §1

SMILES	IC50 [1]	EC50 (Oryctolagus cuniculus [2])	IC50 [3]	pD2 (Oryctolagus cuniculus [4])
CC[C@H](C)[C@@H](C(=O)N[C@@H](Cc1c[nH]cn1)C(=O)N1CCC[C@H]1C(=O)N[C@@H](Cc1ccccc1)C(=O)O)N1Cc2cc(NC(=O)[C@H](CCCN=C(N)N)NC(=O)[C@@H](N)CC(=O)O)ccc2[C@H](Cc2ccc(O)cc2)C1=O	> 100000 nM			
CC1(C)SSC(C)(C)[C@@H](C(=O)N[C@@H](Cc2c[nH]cn2)C(=O)N2CCC[C@H]2C(=O)N[C@@H](Cc2ccccc2)C(=O)O)NC(=O)[C@H](Cc2ccc(O)cc2)NC(=O)[C@H]1NC(=O)[C@H](CCCN=C(N)N)NC(=O)[C@@H](N)CC(=O)O (H-DR[Pen]Y[Pen]HPF-OH; disulfide 3-5)	0.9 nM	217 nM	3.8 nM	
NC(N)=NCCC[C@H](NC(=O)[C@@H](N)CC(=O)O)C(=O)N[C@H]1CSSC[C@@H](C(=O)N[C@@H](Cc2c[nH]cn2)C(=O)N2CCC[C@H]2C(=O)N[C@@H](Cc2ccccc2)C(=O)O)NC(=O)[C@H](Cc2ccc(O)cc2)NC1=O (H-DRCYCHPF-OH; disulfide 3-5)	2.9 nM		28 nM	
NC(N)=NCCC[C@H](NC(=O)[C@@H](N)CC(=O)O)C(=O)N[C@H]1CCSSCC[C@@H](C(=O)N[C@@H](Cc2c[nH]cn2)C(=O)N2CCC[C@H]2C(=O)N[C@@H](Cc2ccccc2)C(=O)O)NC(=O)[C@H](Cc2ccc(O)cc2)NC1=O (H-DR[hCys]Y[hCys]HPF-OH; disulfide 3-5)	1.7 nM		15.4 nM	8.48
CC[C@H](C)[C@@H](C(=O)N[C@@H](Cc1c[nH]cn1)C(=O)N1CCC[C@H]1C(=O)N[C@@H](Cc1ccccc1)C(=O)O)N1CCC(CNC(=O)[C@H](CCCN=C(N)N)NC(=O)[C@@H](N)CC(=O)O)=C[C@@H](Cc2ccc(O)cc2)C1=O	2.8 nM	830 nM		
CC[C@H](C)[C@H](NC(=O)[C@H](Cc1ccc(O)cc1)NC(=O)[C@@H](NC(=O)[C@H](CCCNC(=N)N)NC(=O)[C@@H](N)CC(=O)O)C(C)C)C(=O)N[C@@H](Cc1cnc[nH]1)C(=O)N1CCC[C@H]1C(=O)N[C@@H](Cc1ccccc1)C(=O)O [ANGIOTENSIN II]		2.6 nM		
CC[C@H](C)[C@@H](C(=O)N[C@@H](Cc1c[nH]cn1)C(=O)N1CCC[C@H]1C(=O)N[C@@H](Cc1ccccc1)C(=O)O)N1CCC(CNC(=O)[C@H](CCCN=C(N)N)NC(=O)[C@@H](N)CC(=O)O)=C[C@H](Cc2ccc(O)cc2)C1=O	2 nM			
CC[C@H](C)[C@@H](C(=O)N[C@@H](Cc1cnc[nH]1)C(=O)N1CCC[C@H]1C(=O)N[C@@H](Cc1ccccc1)C(=O)O)N1Cc2cc(NC(=O)[C@H](CCCN=C(N)N)NC(=O)[C@@H](N)CC(=O)O)ccc2[C@@H](Cc2ccc(O)cc2)C1=O	> 100000 nM			
